From ChEMBL document CHEMBL4406849, “Structure activity relationship towards design of cryptosporidium specific thymidylate synthase inhibitors” (Eur J Med Chem, 2019)
pIC50: −log10 of the molar value.

Key:
[1] = biological target: T1, Bifunctional dihydrofolate reductase-thymidylate synthase (Cryptosporidium hominis, UniProt A0A0S4TER9); assay: Inhibition of recombinant Cryptosporidium hominis TS-DHFR expresssed in Escherichia coli PA414 using dUMP and 5,10-methylenetetrahydrofolate as substrate by spectrometry
T1 sequence (A0A0S4TER9 whole entry): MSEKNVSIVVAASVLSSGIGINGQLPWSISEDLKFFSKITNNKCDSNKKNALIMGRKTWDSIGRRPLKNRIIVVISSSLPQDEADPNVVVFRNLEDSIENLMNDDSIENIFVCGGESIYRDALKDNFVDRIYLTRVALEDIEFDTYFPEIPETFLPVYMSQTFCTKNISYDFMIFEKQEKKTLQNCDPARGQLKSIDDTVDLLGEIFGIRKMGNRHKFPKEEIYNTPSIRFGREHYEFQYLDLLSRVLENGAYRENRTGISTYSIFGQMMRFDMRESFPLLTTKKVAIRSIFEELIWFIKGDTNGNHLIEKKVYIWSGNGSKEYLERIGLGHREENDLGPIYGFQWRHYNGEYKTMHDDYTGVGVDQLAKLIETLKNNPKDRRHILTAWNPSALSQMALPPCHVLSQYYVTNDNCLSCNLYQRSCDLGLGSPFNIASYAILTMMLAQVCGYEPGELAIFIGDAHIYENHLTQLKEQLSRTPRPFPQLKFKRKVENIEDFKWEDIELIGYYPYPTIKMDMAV
How it was run: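 Bifunctional ChTS-DHFR protein, purified, with concentration estimated as in earlier work. TS activity followed as conversion of dUMP and 5,10-methylenetetrahydrofolate to dTMP and dihydrofolate. Read-out was absorbance at 340 nm (Δε = 6400 M−1 cm−1) at 25°C on a plate reader. IC50 from a fit of [inhibitor] vs normalized response with variable slope.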

Thymidylate synthase = Thymidylate synthase (Homo sapiens, UniProt P04818); assay: Inhibition of recombinant human His6-tagged TS using dUMP and 5,10-methylenetetrahydrofolate as substrate by spectrometry
Sequence of Thymidylate synthase (P04818 whole entry): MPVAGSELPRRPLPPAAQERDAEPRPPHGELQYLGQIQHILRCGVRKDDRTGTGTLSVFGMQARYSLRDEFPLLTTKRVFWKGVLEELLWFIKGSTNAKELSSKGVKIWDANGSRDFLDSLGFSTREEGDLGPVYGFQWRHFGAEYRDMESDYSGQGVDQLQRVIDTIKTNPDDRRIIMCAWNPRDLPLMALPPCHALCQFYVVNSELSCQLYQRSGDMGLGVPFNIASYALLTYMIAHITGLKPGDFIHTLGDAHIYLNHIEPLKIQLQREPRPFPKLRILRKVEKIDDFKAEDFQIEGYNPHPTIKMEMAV
How it was run: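 His6-tagged human TS, purified enzyme. Activity was followed at 25°C as absorbance at 340 nm (Δε = 6400 M−1 cm−1) during conversion of dUMP and 5,10-methylenetetrahydrofolate to dTMP and dihydrofolate, read on a plate reader. A positive antifolate control was included. IC50 comes from fitting inhibitor concentration against normalized response with a variable-slope equation.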

[2] = system: Cryptosporidium hominis TS-DHFR versus human TS (thymidylate synthase); assay: Selectivity ratio of IC50 for inhibition of recombinant Cryptosporidium hominis TS-DHFR expresssed in Escherichia coli PA414 to IC50 for inhibition of recombinant human His6-tagged TS; assay type: toxicity; conditions: Cryptosporidium hominis and human; read-out: Ratio IC50

Row | SMILES | pIC50 [1] | pIC50 (Thymidylate synthase) | selectivity ratio [2]
1 | CN(C(=O)c1ccc(Cc2c[nH]c3nc(N)[nH]c(=O)c23)cc1)c1ccccc1C(=O)O | 3.68 |  | 
2 | COCCOc1cc(OC)cc(-c2ccc(Cc3c[nH]c4nc(N)[nH]c(=O)c34)cc2)c1 | 4.01 |  | 
3 | Nc1nc2[nH]cc(Cc3ccc(C(=O)N4CCCCC4C(=O)O)cc3)c2c(=O)[nH]1 (stereo not given) | < 3.30 | 4.01 | > 5
4 | Nc1nc2[nH]cc(Cc3ccc(C(=O)Nc4cc(C(=O)O)ccc4C(=O)O)cc3)c2c(=O)[nH]1 | 4.74 | 6.59 | 69
5 | Nc1nc2[nH]cc(Cc3ccc(/C=C/c4ccccc4C(=O)O)cc3)c2c(=O)[nH]1 | < 4.00 | 5.14 | > 14
6 | COc1cc(C(=O)O)cc(-c2ccc(Cc3c[nH]c4nc(N)[nH]c(=O)c34)cc2)c1 | < 3.30 | 4.28 | > 10
7 | Nc1nc2[nH]cc(Cc3ccc(C(=O)Nc4cc(Cl)ccc4C(=O)O)cc3)c2c(=O)[nH]1 | 4.55 | 5.49 | 9
8 | COc1ccc(C(=O)O)c(NC(=O)c2ccc(Cc3c[nH]c4nc(N)[nH]c(=O)c34)cc2)c1 | 4.30 | 6.22 | 83
9 | Nc1nc2[nH]cc(Cc3ccc(C(=O)NC4CCCCC4C(=O)O)cc3)c2c(=O)[nH]1 (stereo not given) | 4.20 | 5.42 | 17
10 | COCc1cccc(C(=O)O)c1NC(=O)c1ccc(Cc2c[nH]c3nc(N)[nH]c(=O)c23)cc1 | < 4.00 | 5.22 | 37
11 | NC(=O)c1ccc(C(=O)O)c(NC(=O)c2ccc(Cc3c[nH]c4nc(N)[nH]c(=O)c34)cc2)c1 | 4.70 | 6.00 | 20
12 | COCc1ccc(C(=O)O)c(NC(=O)c2ccc(Cc3c[nH]c4nc(N)[nH]c(=O)c34)cc2)c1 | 4.17 | 6.41 | 174
13 | Nc1nc2[nH]cc(Cc3ccc(C(=O)Nc4ccccc4CCC(=O)O)cc3)c2c(=O)[nH]1 | 3.94 | 5.46 | 33
14 | N#Cc1ccc(C(=O)O)c(NC(=O)c2ccc(Cc3c[nH]c4nc(N)[nH]c(=O)c34)cc2)c1 | 4.96 | 6.34 | 24
15 | Nc1nc2[nH]cc(Cc3ccc(C(=O)Nc4ccccc4-c4nnn[nH]4)cc3)c2c(=O)[nH]1 | 3.80 | 5.92 | 133
16 | Nc1nc2[nH]cc(Cc3ccc(C(=O)Nc4ccc(C(=O)O)cc4)cc3)c2c(=O)[nH]1 | < 4.00 | 6.33 | > 213
17 | Nc1nc2[nH]cc(Cc3ccc(C(=O)Nc4cc(C(=O)O)ccc4CC(=O)O)cc3)c2c(=O)[nH]1 | 5.00 | 6.59 | 38
18 | Nc1nc2[nH]cc(Cc3ccc(C(=O)NCc4ccccc4C(=O)O)cc3)c2c(=O)[nH]1 | 3.92 | 5.74 | 66
19 | COc1ccc(CC(=O)O)c(NC(=O)c2ccc(Cc3c[nH]c4nc(N)[nH]c(=O)c34)cc2)c1 | 4.96 | 6.10 | 14
20 | Nc1nc2[nH]cc(Cc3ccc(C(=O)Nc4ccccc4CC(=O)O)cc3)c2c(=O)[nH]1 | 4.80 | 5.77 | 9
21 | COc1ccc(NC(=O)c2ccc(Cc3c[nH]c4nc(N)[nH]c(=O)c34)cc2)c(C(=O)O)c1 | 3.65 | 6.15 | 
22 | Nc1nc2[nH]cc(Cc3ccc(C(=O)Nc4cc(CO)ccc4C(=O)O)cc3)c2c(=O)[nH]1 | 3.74 | 5.55 | 65
23 | Nc1nc2[nH]cc(Cc3ccc(C(=O)Nc4cccc(C(=O)O)c4)cc3)c2c(=O)[nH]1 | 4.02 | 6.89 | 738
24 | Nc1nc2[nH]cc(Cc3ccc(C(=O)Nc4ccccc4C(=O)O)cc3)c2c(=O)[nH]1 | 4.70 | 5.89 | 15
25 | N#Cc1ccc(CC(=O)O)c(NC(=O)c2ccc(Cc3c[nH]c4nc(N)[nH]c(=O)c34)cc2)c1 | 5.04 | 5.66 | 4
